Data taken from ChEMBL document CHEMBL1157034, “Synthesis of 1-benzyl-3-(5-hydroxymethyl-2-furyl)selenolo[3,2-c]pyrazole derivatives as new anticancer agents” (Eur J Med Chem, 2010).

Legend:
Type in all cases: functional
786-0 = assay: Antitumor activity against human 786-0 cells after 48 hrs by MTT assay; details: 786-0, 48 h
HCT-116 = assay: Antitumor activity against human HCT116 cells after 48 hrs by MTT assay; details: HCT-116, 48 h
SW-620 = assay: Antitumor activity against human SW620 cells after 48 hrs by MTT assay; details: SW-620, 48 h
MCF7 = assay: Antitumor activity against human MCF7 cells after 48 hrs by MTT assay; details: MCF7, 48 h
KM12 = assay: Antitumor activity against human KM12 cells after 48 hrs by MTT assay; details: KM12, 48 h
[1] = Antitumor activity against human MCF7/ADR cells after 48 hrs by MTT assay; details: NCI/ADR-RES
MOLT-4 = assay: Antitumor activity against human MOLT4 cells after 48 hrs by MTT assay; details: MOLT-4, 48 h
SF-295 = assay: Antitumor activity against human SF295 cells after 48 hrs by MTT assay; details: SF-295, 48 h
OVCAR-4 = assay: Antitumor activity against human OVCAR4 cells after 48 hrs by MTT assay; details: OVCAR-4, 48 h
CAKI-1 = assay: Antitumor activity against human Caki1 cells after 48 hrs by MTT assay; details: CAKI-1, 48 h
NCI-H460 = assay: Antitumor activity against human NCI-H460 cells after 48 hrs by MTT assay; details: NCI-H460, 48 h
[2] = Antitumor activity against human Hs 578T cells after 48 hrs by MTT assay
A498 = assay: Antitumor activity against human A498 cells after 48 hrs by MTT assay; details: A498, 48 h
In short: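 Cells grown at 37 °C in humidified 5% CO2, seeded at 1×10^4 cells/well, and allowed to attach for 24 h. They were then exposed to a range of concentrations for 48 h, washed with PBS, and given 1 mg/ml MTT for 2 h. Formazan was dissolved in DMSO and read at 570 nm.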

SK-MEL-28 = assay: Antitumor activity against human SK-MEL-28 cells after 48 hrs by MTT assay; details: SK-MEL-28, 48 h
HCT-15 = assay: Antitumor activity against human HCT15 cells after 48 hrs by MTT assay; details: HCT-15, 48 h
NCI-H322M = assay: Antitumor activity against human NCI-H322M cells after 48 hrs by MTT assay
OVCAR-8 = assay: Antitumor activity against human OVCAR8 cells after 48 hrs by MTT assay; details: OVCAR-8, 48 h
SN12C = assay: Antitumor activity against human SN12C cells after 48 hrs by MTT assay
K562 = assay: Antitumor activity against human K562 cells after 48 hrs by MTT assay; details: K562, 48 h
DU-145 = assay: Antitumor activity against human DU145 cells after 48 hrs by MTT assay; details: DU-145, 48 h
OVCAR-5 = assay: Antitumor activity against human OVCAR5 cells after 48 hrs by MTT assay; details: OVCAR-5, 48 h
PC-3 = assay: Antitumor activity against human PC3 cells after 48 hrs by MTT assay; details: PC-3, 48 h
EKVX = assay: Antitumor activity against human EKVX cells after 48 hrs by MTT assay
SNB-19 = assay: Antitumor activity against human SNB19 cells after 48 hrs by MTT assay; details: SNB-19, 48 h
T47D = assay: Antitumor activity against human T47D cells after 48 hrs by MTT assay
[3] = read-out: pLC50 (the source's name) (converted)

Which GI50 (786-0; read-out: pGI50 (converted)) does the source give for `OCc1ccc(-c2nn(Cc3ccccc3)c3cc[se]c23)o1` here?
Its GI50 is 33.1 µM.

And the CC50 (786-0; [3])?
Its CC50 is > 100 µM.

And the TGI (786-0; read-out: pTGI)?
Its TGI is > 100 µM.

And the GI50 (HCT-116)?
Its GI50 is 18.2 µM.

And the CC50 (HCT-116; [3])?
Its CC50 is > 100 µM.

What about the TGI (HCT-116; read-out: pTGI) of the same compound?
The TGI was > 100 µM.

What about the GI50 (SW-620) of the same compound?
Its GI50 is 35.5 µM.

And the CC50 (SW-620; [3])?
The CC50 was > 100 µM.

And the TGI (SW-620; read-out: pTGI)?
Its TGI is > 100 µM.

What about the GI50 (MCF7; read-out: pGI50 (converted)) of the same compound?
The GI50 was 11.2 µM.

And the CC50 (MCF7; [3])?
The CC50 was > 100 µM.

What about the TGI (MCF7; read-out: pTGI) of the same compound?
The TGI was > 100 µM.

What about the GI50 (KM12) of the same compound?
Its GI50 is 49 µM.

And the CC50 (KM12; [3])?
The CC50 was > 100 µM.

And the TGI (KM12; read-out: pTGI)?
The TGI was > 100 µM.

And the CC50 [1, 3]?
The CC50 was > 100 µM.

And the TGI ([1]; read-out: pTGI)?
The TGI was > 100 µM.

And the GI50 (MOLT-4)?
The GI50 was 22.9 µM.

What about the CC50 (MOLT-4; [3]) of the same compound?
Its CC50 is > 100 µM.

What about the GI50 (SF-295) of the same compound?
Its GI50 is 19.1 µM.

And the CC50 (SF-295; [3])?
The CC50 was > 100 µM.

What about the TGI (SF-295; read-out: pTGI (converted)) of the same compound?
Its TGI is 63.1 µM.

What about the GI50 (OVCAR-4) of the same compound?
The GI50 was 26.3 µM.

What about the CC50 (OVCAR-4; [3]) of the same compound?
The CC50 was > 100 µM.

And the TGI (OVCAR-4; read-out: pTGI)?
The TGI was > 100 µM.

What about the CC50 (CAKI-1; [3]) of the same compound?
The CC50 was > 100 µM.

And the TGI (CAKI-1; read-out: pTGI)?
The TGI was > 100 µM.

And the GI50 (NCI-H460)?
The GI50 was 28.2 µM.

What about the CC50 (NCI-H460; [3]) of the same compound?
The CC50 was > 100 µM.

What about the TGI (NCI-H460; read-out: pTGI) of the same compound?
Its TGI is > 100 µM.

What about the GI50 [2] of the same compound?
The GI50 was 20 µM.

And the CC50 [2, 3]?
The CC50 was > 100 µM.

What about the TGI ([2]; read-out: pTGI (converted)) of the same compound?
Its TGI is 74.1 µM.

What about the GI50 (A498; read-out: pGI50 (converted)) of the same compound?
Its GI50 is 0.162 µM.

What about the CC50 (A498; read-out: pLC50 (converted)) of the same compound?
The CC50 was 0.631 µM.

And the TGI (A498; read-out: pTGI)?
Its TGI is 0.324 µM.

What about the GI50 (SK-MEL-28) of the same compound?
Its GI50 is 28.8 µM.

And the CC50 (SK-MEL-28; [3])?
The CC50 was > 100 µM.

What about the TGI (SK-MEL-28; read-out: pTGI (converted)) of the same compound?
Its TGI is 91.2 µM.

What about the GI50 (HCT-15) of the same compound?
The GI50 was 30.2 µM.

What about the CC50 (HCT-15; [3]) of the same compound?
The CC50 was > 100 µM.

And the TGI (HCT-15; read-out: pTGI)?
The TGI was > 100 µM.

And the GI50 (NCI-H322M)?
The GI50 was 40.7 µM.

And the CC50 (NCI-H322M; [3])?
The CC50 was > 100 µM.

What about the TGI (NCI-H322M; read-out: pTGI) of the same compound?
Its TGI is > 100 µM.

And the GI50 (OVCAR-8; read-out: pGI50 (converted))?
The GI50 was 55 µM.

And the CC50 (OVCAR-8; [3])?
Its CC50 is > 100 µM.

What about the TGI (OVCAR-8; read-out: pTGI) of the same compound?
The TGI was > 100 µM.

And the GI50 (SN12C; read-out: pGI50 (converted))?
The GI50 was 43.6 µM.

What about the CC50 (SN12C; [3]) of the same compound?
The CC50 was > 100 µM.

And the TGI (SN12C; read-out: pTGI)?
The TGI was > 100 µM.

What about the GI50 (K562) of the same compound?
Its GI50 is 25.1 µM.

And the CC50 (K562; [3])?
The CC50 was > 100 µM.

And the TGI (K562; read-out: pTGI)?
The TGI was > 100 µM.

What about the GI50 (DU-145; read-out: pGI50 (converted)) of the same compound?
Its GI50 is 45.7 µM.

And the CC50 (DU-145; [3])?
Its CC50 is > 100 µM.

What about the TGI (DU-145; read-out: pTGI) of the same compound?
Its TGI is > 100 µM.

What about the GI50 (OVCAR-5; read-out: pGI50 (converted)) of the same compound?
The GI50 was 7.41 µM.

What about the CC50 (OVCAR-5; [3]) of the same compound?
Its CC50 is > 100 µM.

What about the TGI (OVCAR-5; read-out: pTGI) of the same compound?
The TGI was > 100 µM.

And the GI50 (PC-3; read-out: pGI50 (converted))?
The GI50 was 27.5 µM.

What about the CC50 (PC-3; [3]) of the same compound?
The CC50 was > 100 µM.

And the TGI (PC-3; read-out: pTGI)?
The TGI was > 100 µM.

And the GI50 (EKVX)?
Its GI50 is 33.1 µM.

What about the CC50 (EKVX; [3]) of the same compound?
The CC50 was > 100 µM.

And the TGI (EKVX; read-out: pTGI)?
Its TGI is > 100 µM.

And the GI50 (SNB-19)?
The GI50 was 49 µM.

What about the CC50 (SNB-19; [3]) of the same compound?
The CC50 was > 100 µM.

And the TGI (SNB-19; read-out: pTGI)?
The TGI was > 100 µM.

And the GI50 (T47D)?
Its GI50 is 21.4 µM.

What about the CC50 (T47D; [3]) of the same compound?
The CC50 was > 100 µM.

And the TGI (T47D; read-out: pTGI (converted))?
Its TGI is 89.1 µM.
